Test results published in ChEMBL document CHEMBL3351652, “First photoswitchable neurotransmitter transporter inhibitor: light-induced control of γ-aminobutyric acid transporter 1 (GAT1) activity in mouse brain” (J Med Chem, 2014).
pIC50: −log10 of the molar value. Calls of active or inactive are those of the source. The rule behind the calls is not given here.

How the values were obtained:
[1] = Half life of thermal relaxation of the compound in DMSO-d6/phosphate-buffer at pH 7.4 in dark at 50 uM by UV/vis-spectroscopy; assay type: physicochemical; settings: pH 7.4, 50 µM
How it was run: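 Photoisomer relaxation to (E) monitored in the dark by UV/vis spectroscopy at 50 μM in DMSO-d6/phosphate buffer (pH 7.4) 1:200 (v/v), 25 °C; half-life derived from this thermal back-isomerization.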

[2] = target: T1, Sodium- and chloride-dependent GABA transporter 1 (Mus musculus, UniProt P31648); experiment: Inhibition of mouse GAT1 stably expressed in HEK293 assessed as inhibition of [3H]GABA uptake treated with compound irradiated at 375 nm for 30 mins measured after 25 mins by liquid scintillation counting; assay type: cell-based
[3] = target: T1, Sodium- and chloride-dependent GABA transporter 1; experiment: Inhibition of mouse GAT1 stably expressed in HEK293 assessed as inhibition of [3H]GABA uptake after 25 mins by liquid scintillation counting; assay type: cell-based
How it was run: (§1)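 HEK cells stably expressing the individual murine GABA transporter subtype; standardized [3H]GABA uptake assay adapted for photoswitchable ligands, run with the pure (E)-isomers; inhibition expressed as pIC50 ± SEM.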

[4] = target: T1, Sodium- and chloride-dependent GABA transporter 1; experiment: Inhibition of mouse GAT1 stably expressed in HEK293 assessed as inhibition of [3H]GABA uptake treated with compound irradiated at 350 nm for 30 mins measured after 25 mins by liquid scintillation counting; assay type: cell-based
[5] = target: T2, GABA transporter 2 (Mus musculus, UniProt P31651); experiment: Inhibition of mouse GAT2 stably expressed in HEK293 assessed as inhibition of [3H]GABA uptake after 25 mins by liquid scintillation counting; assay type: cell-based; how it was run: as §1
T2 sequence (P31651 whole entry): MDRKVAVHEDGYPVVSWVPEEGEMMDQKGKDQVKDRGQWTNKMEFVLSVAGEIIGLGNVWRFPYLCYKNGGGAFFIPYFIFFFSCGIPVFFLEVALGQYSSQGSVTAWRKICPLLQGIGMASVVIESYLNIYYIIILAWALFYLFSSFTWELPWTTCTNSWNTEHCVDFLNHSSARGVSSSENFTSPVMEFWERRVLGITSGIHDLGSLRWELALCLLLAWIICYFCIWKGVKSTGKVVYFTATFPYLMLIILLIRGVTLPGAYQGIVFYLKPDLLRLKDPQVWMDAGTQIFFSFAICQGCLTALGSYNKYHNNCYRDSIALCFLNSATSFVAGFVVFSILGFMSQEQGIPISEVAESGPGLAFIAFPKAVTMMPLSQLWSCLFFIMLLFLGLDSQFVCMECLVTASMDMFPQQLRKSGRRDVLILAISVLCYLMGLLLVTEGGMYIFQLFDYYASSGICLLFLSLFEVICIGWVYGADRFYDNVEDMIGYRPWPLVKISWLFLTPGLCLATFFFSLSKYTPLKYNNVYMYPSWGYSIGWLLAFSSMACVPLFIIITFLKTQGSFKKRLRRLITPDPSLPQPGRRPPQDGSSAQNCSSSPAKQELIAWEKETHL

[6] = target: T3, GABA transporter 3 (Mus musculus, UniProt P31649); experiment: Inhibition of mouse GAT3 stably expressed in HEK293 assessed as inhibition of [3H]GABA uptake after 25 mins by liquid scintillation counting; assay type: cell-based; how it was run: as §1
T3 sequence (P31649 whole entry): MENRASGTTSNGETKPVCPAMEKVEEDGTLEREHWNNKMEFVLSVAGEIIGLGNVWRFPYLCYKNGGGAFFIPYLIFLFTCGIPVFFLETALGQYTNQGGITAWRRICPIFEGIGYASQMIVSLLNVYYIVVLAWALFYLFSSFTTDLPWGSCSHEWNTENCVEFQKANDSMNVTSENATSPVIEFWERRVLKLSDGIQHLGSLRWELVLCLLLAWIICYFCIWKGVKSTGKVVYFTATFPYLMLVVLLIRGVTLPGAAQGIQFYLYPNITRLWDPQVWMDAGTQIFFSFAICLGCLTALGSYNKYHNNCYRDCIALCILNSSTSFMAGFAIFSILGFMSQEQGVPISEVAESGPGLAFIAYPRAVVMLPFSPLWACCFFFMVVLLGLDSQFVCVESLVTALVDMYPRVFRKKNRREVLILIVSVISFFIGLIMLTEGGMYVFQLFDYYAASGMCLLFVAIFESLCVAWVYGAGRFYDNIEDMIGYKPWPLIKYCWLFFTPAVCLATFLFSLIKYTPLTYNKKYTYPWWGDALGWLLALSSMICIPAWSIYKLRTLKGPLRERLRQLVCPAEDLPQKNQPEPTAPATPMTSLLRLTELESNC

[7] = target: T4, GABA transporter 4 (Mus musculus, UniProt P31650); experiment: Inhibition of mouse GAT4 stably expressed in HEK293 assessed as inhibition of [3H]GABA uptake after 25 mins by liquid scintillation counting; assay type: cell-based; how it was run: as §1
T4 sequence (P31650 whole entry): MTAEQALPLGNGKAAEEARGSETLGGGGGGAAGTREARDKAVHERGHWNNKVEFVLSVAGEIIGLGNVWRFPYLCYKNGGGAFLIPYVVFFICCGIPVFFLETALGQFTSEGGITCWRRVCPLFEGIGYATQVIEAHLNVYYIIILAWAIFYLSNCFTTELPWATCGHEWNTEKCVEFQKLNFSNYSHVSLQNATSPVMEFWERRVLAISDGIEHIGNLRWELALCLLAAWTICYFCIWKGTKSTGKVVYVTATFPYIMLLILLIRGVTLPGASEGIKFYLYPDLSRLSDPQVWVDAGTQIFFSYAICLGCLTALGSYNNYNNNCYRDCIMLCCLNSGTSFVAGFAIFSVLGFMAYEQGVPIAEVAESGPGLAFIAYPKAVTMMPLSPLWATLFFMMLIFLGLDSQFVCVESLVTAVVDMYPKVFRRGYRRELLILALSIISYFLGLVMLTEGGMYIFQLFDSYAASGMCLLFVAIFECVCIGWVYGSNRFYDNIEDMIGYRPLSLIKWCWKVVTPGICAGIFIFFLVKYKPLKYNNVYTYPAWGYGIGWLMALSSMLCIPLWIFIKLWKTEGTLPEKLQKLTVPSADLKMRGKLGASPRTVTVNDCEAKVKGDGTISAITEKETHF

[8] = target: Sodium- and chloride-dependent GABA transporter 1 (Mus musculus) (UniProt P31648); experiment: Selectivity ratio of IC50 for mouse GAT1 stably expressed in HEK293 assessed as inhibition of [3H]GABA uptake after 25 mins to IC50 for mouse GAT1 stably expressed in HEK293 assessed as inhibition of [3H]GABA uptake treated with compound irradiated at 375 nm for 30 mins measured after 25 mins
[9] = target: Sodium- and chloride-dependent GABA transporter 1 (Mus musculus) (UniProt P31648); experiment: Inhibition of GAT1 in C57BL/6N mouse dentate gyrus granule cells assessed as induction of tonic GABAA receptor-mediated current at -70 mV holding potential non-UV irradiated compound treated at 20 uM by patch-clamp analysis
[10] = target: Sodium- and chloride-dependent GABA transporter 1 (Mus musculus) (UniProt P31648); experiment: Inhibition of GAT1 in C57BL/6N mouse dentate gyrus granule cells assessed as induction of tonic GABAA receptor-mediated current at -70 mV holding potential UV irradiated compound treated at 20 uM by patch-clamp analysis
[11] = target: Sodium- and chloride-dependent GABA transporter 1 (Mus musculus) (UniProt P31648); experiment: Inhibition of GAT1 in C57BL/6N mouse dentate gyrus granule cells assessed as induction of tonic GABAA receptor-mediated current at -70 mV holding potential compound treated at 20 uM followed by neuronal tissue UV-irradiation by patch-clamp analysis
[12] = Half life of thermal relaxation of the compound in D2O in dark at 10 mM by 1H NMR analysis; assay type: physicochemical; settings: 10000 µM
How it was run: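 Thermal relaxation of the photoisomer back to the (E)-form followed in the dark by 1H NMR in D2O, 10 mM, at 37 °C.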

In the case of `O=C(O)[C@@H]1CCCN(CCOCCc2ccc(/N=N\c3cccc4ccccc34)cc2)C1`, the t1/2 [1] was 13.6 h and the pIC50 [2] was 6.10.

With `O=C(O)C1CCCN(CCOCCc2cccc(/N=N/c3ccccc3)c2)C1` (stereo not given) the pIC50 [3] was 5.50, the pIC50 [4] was 5.38 and the pIC50 [5] was 3.47. For the same compound, the pIC50 [6] was 3.83 and the pIC50 [7] was 3.68.

With `O=C(O)C1CCCN(CCOCCc2ccc(/N=N/c3ccccc3)cc2)C1` (stereo not given) the pIC50 [3] was 5.72, the pIC50 [4] was 5.34 and the pIC50 [5] was under 3.00. It also gave a pIC50 [6] of under 3.00 and a pIC50 [7] of under 3.00.

`O=C(O)[C@@H]1CCCN(CCOCCc2cccc(/N=N/c3cccc4ccccc34)c2)C1` gave a pIC50 [3] of 6.39, a pIC50 [2] of 5.78 and a pIC50 [5] of 4.19. For the same compound, the pIC50 [6] was 4.60, the pIC50 [7] was 4.51 and the Ratio IC50 [8] was 4. The inhibition [9] was “Active”, the inhibition [10] was “inactive” and the inhibition [11] was “inactive”.

`O=C(O)[C@@H]1CCCN(CCOCCc2cccc(/N=N\c3cccc4ccccc34)c2)C1` showed a t1/2 [1] of 19.3 h and a pIC50 [2] of 5.78.

With `O=C(O)C1CCCN(CCOCCc2cccc(/N=N\c3ccccc3)c2)C1` (stereo not given) the t1/2 [12] was 140 h and the pIC50 [4] was 5.38.

`O=C(O)[C@@H]1CCCN(CCOCCc2ccc(/N=N/c3cccc4ccccc34)cc2)C1` gave a pIC50 [3] of 6.57, a pIC50 [2] of 6.10 and a pIC50 [5] of 4.69. For the same compound, the pIC50 [6] was 4.71, the pIC50 [7] was 4.64 and the Ratio IC50 [8] was 3.

Compound `O=C(O)C1CCCN(CCOCCc2ccccc2/N=N\c2ccccc2)C1` (stereo not given) has a t1/2 [12] of 115 h and a pIC50 [4] of 5.26.

Work on `O=C(O)C1CCCN(CCOCCc2ccccc2/N=N/c2ccccc2)C1` (stereo not given) yielded a pIC50 [3] of 4.97, a pIC50 [4] of 5.26 and a pIC50 [5] of 3.63. For the same compound, the pIC50 [6] was 3.84 and the pIC50 [7] was 3.25.

In the case of `O=C(O)C1CCCN(CCOCCc2ccc(/N=N\c3ccccc3)cc2)C1` (stereo not given), the t1/2 [12] was 57.6 h and the pIC50 [4] was 5.34.
